The values below come from the array DNA melting data of Ke et al. (doi:10.1101/2024.01.08.574731).

A short description of data set [1]: folding enthalpy; higher = less favourable; fluorescence melt of hairpins on a sequencing array, two-state fit. Conditions: sodium 0.088 M. In outline: (§1)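 Bootstrapped two-state fits yielded melting temperature and folding enthalpy for library hairpins. Cy3 fluorescence, with annealed Cy3 and quencher oligos, was imaged on a sequenced MiSeq flow cell in 50 mM Na-HEPES pH 8.0, 25 mM NaCl in 2.5 °C steps up to 60 °C, and normalised to pre-quench Cy3 and to control constructs. Four replicates were combined by inverse variance, and fitted temperatures were raised by 9.35 °C to match UV melts.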

Data set [2] can be described thus: melting temperature; fluorescence melt of hairpins on a sequencing array, two-state fit, raised by 9.35 °C to match UV melts. As to conditions: sodium 0.088 M. Put shortly: as §1

As for GGGCATACGAAAGTACCC (((..(((....)))))), in data set [1], the folding enthalpy was -19.6 kcal/mol. Besides, in data set [2], the Tm was determined as 34.7 °C.
The matching figures for GGGCATGGAAACGTGCTC (.(((.(....).))).): -20.8 kcal/mol and 45 °C.
As for GGGCCACGAAAGTGTCCC (((.(((....))).))), the folding enthalpy in data set [1] is -45.3 kcal/mol. The Tm in data set [2] stood at 57.3 °C.
Turning to GGGCCAGCGAAAGCTCCC (((..(((....)))))), in data set [1], the folding enthalpy is -14.5 kcal/mol. In addition, the Tm in data set [2] was determined as 40.3 °C.
In the case of GGGCCAGGAAACTGGCTC (.(((((....))))).), the folding enthalpy in data set [1] is -16.1 kcal/mol. The Tm in data set [2] came out at 61 °C.
As for GGGCCATCGAAAGATCCC (((..(((....)))))), the folding enthalpy in data set [1] was -16.4 kcal/mol. The Tm in data set [2] turned out to be 31.6 °C.
On to GGGCCCGAAAGGGAACCC ((((((....)))..))), for which, in data set [1], the folding enthalpy is -15.6 kcal/mol. Also, the Tm in data set [2] came to 57.5 °C.
The matching figures for GGGCCCGAAAGGGCTCCC ((((((....)))..))): -9.89 kcal/mol and 59.7 °C.
The like results for GGGCCCGAAAGGGGTCCC ((((((....)))..))) were, in that order, -14.5 kcal/mol and 66.2 °C.
With GGGCCCGAAAGGGTTCCC ((((((....)))..))), the folding enthalpy in data set [1] was -15.2 kcal/mol. In data set [2], the Tm was found to be 51.5 °C.
As to GGGCCCGGAAACAGGCCC (((((.(....).))))), the folding enthalpy in data set [1] is -34.2 kcal/mol. For the same sequence, the Tm in data set [2] is 59.1 °C.
Take GGGCCCTCGAAAGAGCCC (((..(((....)))))): the folding enthalpy in data set [1] was -23 kcal/mol. In data set [2], the Tm is 48.1 °C.
On to GGGCCGCGAAAGCGACCC (((.(((....))).))), for which, in data set [1], the folding enthalpy is -29.7 kcal/mol. Moreover, in data set [2], the Tm amounted to 68.8 °C.
As for GGGCCGGGAAACCAGCCC ((((.((....)).)))), the folding enthalpy in data set [1] was -49.3 kcal/mol. Besides, in data set [2], the Tm came out at 54.3 °C.
The like results for GGGCCGGGAAACCGGCTC (.(((((....))))).) were, in that order, -15.4 kcal/mol and 66.8 °C.
As to GGGCCGTCGAAAGACCCC (((..(((....)))))), in data set [1], the folding enthalpy is -16.6 kcal/mol. Moreover, the Tm in data set [2] came to 44.4 °C.
The matching figures for GGGCGCGAAAGCGGGCCC ((((((....)))..))): -13.4 kcal/mol and 64.8 °C.
The like results for GGGCGCTCGAAAGAGCCC (((..(((....)))))) were, in that order, -14 kcal/mol and 56.9 °C.
In the case of GGGCGGGGAAACCCGCTC (.(((((....))))).), the folding enthalpy in data set [1] is -15.2 kcal/mol. The Tm in data set [2] came to 64.7 °C.
The like results for GGGCGTACGAAAGTACCC (((..(((....)))))) were, in that order, -17.4 kcal/mol and 50.2 °C.
The matching figures for GGGCGTCGAAAGACCCC (((.(((....)))))): -37.1 kcal/mol and 58.9 °C.
The matching figures for GGGCGTGGAAACACGCTC (.(((((....))))).): -14.5 kcal/mol and 62.4 °C.
For GGGCTAGCGAAAGCTCCC (((..(((....)))))), the folding enthalpy in data set [1] is -15.1 kcal/mol. Also, the Tm in data set [2] is 38.8 °C.
Regarding GGGCTAGGAAACCAGCCC (((((.(....).))))), the folding enthalpy in data set [1] was -44.8 kcal/mol. Besides, the Tm in data set [2] came to 54.1 °C.
The like results for GGGCTAGGAAACTAACCC (((.(((....))).))) were, in that order, -31.5 kcal/mol and 39.2 °C.
Take GGGCTCACGAAAGTGCCC (((..(((....)))))): the folding enthalpy in data set [1] was -21 kcal/mol. For the same sequence, the Tm in data set [2] came out at 51.9 °C.
Turning to GGGCTCCGAAAGGAACCC (((.(((....))).))), the folding enthalpy in data set [1] was -44.1 kcal/mol. Also, in data set [2], the Tm was found to be 56.5 °C.
The like results for GGGCTCGAAAGAGCTCCC ((((((....)))..))) were, in that order, -10.6 kcal/mol and 50 °C.
The matching figures for GGGCTCGAAAGAGGCCCC ((((((....)))..))): -12.3 kcal/mol and 67 °C.
The matching figures for GGGCTGGGAAACCAACCC (((.(((....))).))): -30 kcal/mol and 49 °C.
Consider GGGCTGGGAAACCGGTCC ((.(.((....)).).)), for which, in data set [1], the folding enthalpy was -44.6 kcal/mol. For the same sequence, the Tm in data set [2] was 49.2 °C.
For the sequence GGGCTGGGAAACTGGCCC ((((..(....)..)))), the folding enthalpy in data set [1] is -48.3 kcal/mol. For the same sequence, the Tm in data set [2] was 54.3 °C.
For GGGCTTACGAAAGTACCC (((..(((....)))))), the folding enthalpy in data set [1] was -20.9 kcal/mol. Also, in data set [2], the Tm amounted to 34.4 °C.
In the case of GGGCTTGAAAAAGCCC ((((((....)))))), the folding enthalpy in data set [1] was -35.8 kcal/mol. Also, the Tm in data set [2] is 68.1 °C.
In the case of GGGCTTGGAAACGAGCCC (((((.(....).))))), the folding enthalpy in data set [1] is -51.4 kcal/mol. Besides, the Tm in data set [2] is 59.2 °C.
The matching figures for GGGGAACGAAAGTTACCC (((.(((....))).))): -47.9 kcal/mol and 60.6 °C.
The like results for GGGGAACGAAAGTTGCCC (((.(((....))).))) were, in that order, -39.1 kcal/mol and 64 °C.
The like results for GGGGAATCGAAAGATCCC (((..(((....)))))) were, in that order, -22.5 kcal/mol and 49.1 °C.
In the case of GGGGACGAAAGTCAACCC ((((((....)))..))), the folding enthalpy in data set [1] was -17.6 kcal/mol. In addition, the Tm in data set [2] was 49 °C.
On to GGGGACGAAAGTCGGCCC ((((((....)))..))), for which the folding enthalpy in data set [1] was -27.2 kcal/mol. Further, in data set [2], the Tm was 56.4 °C.
With GGGGACGGAAACACCCCC ((((..(....)..)))), in data set [1], the folding enthalpy is -22.6 kcal/mol. Moreover, in data set [2], the Tm is 34.8 °C.
The matching figures for GGGGACGGAAACGTCTCC ((.((((....)))).)): -27.5 kcal/mol and 57.2 °C.
The matching figures for GGGGACGGAAACGTTCCC (((.(((....))).))): -43.9 kcal/mol and 61.4 °C.
The matching figures for GGGGAGGAAACTCCCC ((((((....)))))): -36.9 kcal/mol and 66.3 °C.
As for GGGGAGGGAAACCTTCCC (((.(((....))).))), in data set [1], the folding enthalpy is -33 kcal/mol. The Tm in data set [2] amounted to 53.4 °C.
The like results for GGGGATCGAAAGATTCCC (((.(((....))).))) were, in that order, -53.6 kcal/mol and 57.5 °C.
The like results for GGGGATGGAAACACCCCC ((((.((....)).)))) were, in that order, -26.4 kcal/mol and 49 °C.
For the sequence GGGGATGGAAACATTCCC (((.(((....))).))), the folding enthalpy in data set [1] is -40.9 kcal/mol. Also, the Tm in data set [2] was determined as 51.6 °C.
The matching figures for GGGGCCGAAAGGCCGCCC ((((((....)))..))): -9.69 kcal/mol and 56.9 °C.
Turning to GGGGCGGGAAACCGCTCC ((.((((....)))).)), in data set [1], the folding enthalpy is -19.8 kcal/mol. Besides, in data set [2], the Tm is 66.9 °C.
On to GGGGCGGGAAACCGTCCC (((.(((....))).))), for which the folding enthalpy in data set [1] was -34.9 kcal/mol. For the same sequence, in data set [2], the Tm is 67.7 °C.
The like results for GGGGCGTCGAAAGACCCC (((..(((....)))))) were, in that order, -16.9 kcal/mol and 57.3 °C.
As to GGGGCTGGAAACGGCCCC (((((.(....).))))), the folding enthalpy in data set [1] is -40.7 kcal/mol. Further, in data set [2], the Tm came out at 66.8 °C.
On to GGGGCTGGAAACGGCCTC (.(((.(....).))).), for which the folding enthalpy in data set [1] is -20.8 kcal/mol. For the same sequence, in data set [2], the Tm was found to be 50.2 °C.
The like results for GGGGGACGAAAGTCTCCC (((.(((....))).))) were, in that order, -34.4 kcal/mol and 66 °C.
The matching figures for GGGGGAGAAATCCCCC ((((((....)))))): -29.9 kcal/mol and 65.5 °C.
As for GGGGGAGGAAACTCTCCC (((.(((....))).))), in data set [1], the folding enthalpy was -38 kcal/mol. Moreover, the Tm in data set [2] was 52.7 °C.
The matching figures for GGGGGAGGAAACTTCCCC ((((.((....)).)))): -47.8 kcal/mol and 54.4 °C.
Regarding GGGGGCGAAAGCCCTCCC ((((((....)))..))), in data set [1], the folding enthalpy is -9.75 kcal/mol. Further, the Tm in data set [2] turned out to be 51.9 °C.
The matching figures for GGGGGCGAAAGCCGACCC ((((((....)))..))): -15.1 kcal/mol and 54 °C.
The matching figures for GGGGGCGAAAGCCGTCCC ((((((....)))..))): -13.7 kcal/mol and 49.4 °C.
Consider GGGGGCGAAAGCCTACCC ((((((....)))..))), for which the folding enthalpy in data set [1] is -15 kcal/mol. Moreover, the Tm in data set [2] worked out at 49.8 °C.
The like results for GGGGGCGAAAGCCTCCCC ((((((....)))..))) were, in that order, -11.5 kcal/mol and 61.4 °C.
The matching figures for GGGGGCGAAAGCCTGCCC ((((((....)))..))): -13.7 kcal/mol and 43.8 °C.
For the sequence GGGGGCGGAAACGCCCTC (.(((((....))))).), in data set [1], the folding enthalpy was -11.6 kcal/mol. The Tm in data set [2] came out at 63.4 °C.
The like results for GGGGGCGGAAACGCTCCC (((.(((....))).))) were, in that order, -32.6 kcal/mol and 67.6 °C.
GGGGGGGGAAACCCCCTC (.(((((....))))).): the folding enthalpy in data set [1] was -12.5 kcal/mol. Further, the Tm in data set [2] came out at 67.8 °C.
The like results for GGGGGTGGAAACGCCCCC (((((.(....).))))) were, in that order, -28.9 kcal/mol and 66.9 °C.
On to GGGGTACCGAAAGGTCCC (((..(((....)))))), for which the folding enthalpy in data set [1] is -27.5 kcal/mol. Further, the Tm in data set [2] amounted to 56.7 °C.
The like results for GGGGTACGAAAGTAACCC (((.(((....))).))) were, in that order, -34.1 kcal/mol and 60.9 °C.
With GGGGTAGGAAACTACCTC (.(((((....))))).), the folding enthalpy in data set [1] was -20 kcal/mol. In addition, the Tm in data set [2] was found to be 48 °C.
The like results for GGGGTAGGAAACTACTCC ((.((((....)))).)) were, in that order, -30.1 kcal/mol and 47.6 °C.
The like results for GGGGTCGAAAGACTTCCC ((((((....)))..))) were, in that order, -15.6 kcal/mol and 39 °C.
